The record followed here is ChEMBL document CHEMBL4406806, “Design, Synthesis, and Characterization of Ogerin-Based Positive Allosteric Modulators for G Protein-Coupled Receptor 68 (GPR68)” (J Med Chem, 2019).

Holding throughout (assay type): functional, cell-based
The target of test [1] is G-protein coupled receptor 68 (Homo sapiens) (UniProt Q15743). Briefly: Positive allosteric modulation of human GPR68 expressed in HEK293T cells co-expressing Gs assessed as stimulation of proton-mediated cAMP production by measuring efficacy cooperativity in HBSS buffer containing pH 6.8 to 8.2 HEPES/pH 8.3 to 8.6 TAPS measured after 20 to 30 mins in presence of PDE inhibitor Ro 20-1724 by luciferase-glo reporter gene assay. Put shortly:
(§1)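 Transient co-transfection of HEK293T with receptor and GloSensor plasmids using PEI, overnight, then replated in DMEM + 1% dFBS for 6–24 h. Luciferin 3.5 mM loaded for 1 h at 37 °C in HBSS/20 mM TAPS, pH 8.40. Proton series: Ca/Mg-free HBSS with MES (pH 5.60–6.70), HEPES (6.80–8.20) or TAPS (8.30–8.60), plus 10 μM Ro 20-1724. BSA 1 mg/mL added where solubility required. Luminescence read at 20–30 min. At least six 16-point proton curves across modulator concentrations, quadruplicate, ≥3 independent assays.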
In general terms: Changes in cAMP serve as a functional read-out for many G protein-coupled receptors.

Test [2] shares this target. Briefly: Positive allosteric modulation of human GPR68 expressed in HEK293T cells co-expressing Gs assessed as stimulation of proton-mediated cAMP production by measuring allosteric affinity cooperativity in HBSS buffer containing pH 6.8 to 8.2 HEPES/pH 8.3 to 8.6 TAPS measured after 20 to 30 mins in presence of PDE inhibitor Ro 20-1724 by luciferase-glo reporter gene assay. Put shortly: as §1

Test [3] has the same target. Kind of test: Positive allosteric modulation of human GPR68 expressed in HEK293T cells co-expressing Gs assessed as stimulation of proton-mediated cAMP production by measuring allosteric index in HBSS buffer containing pH 6.8 to 8.2 HEPES/pH 8.3 to 8.6 TAPS measured after 20 to 30 mins in presence of PDE inhibitor Ro 20-1724 by luciferase-glo reporter gene assay. In outline:
as §1

Sequence of G-protein coupled receptor 68 (Homo sapiens) (Q15743 whole entry): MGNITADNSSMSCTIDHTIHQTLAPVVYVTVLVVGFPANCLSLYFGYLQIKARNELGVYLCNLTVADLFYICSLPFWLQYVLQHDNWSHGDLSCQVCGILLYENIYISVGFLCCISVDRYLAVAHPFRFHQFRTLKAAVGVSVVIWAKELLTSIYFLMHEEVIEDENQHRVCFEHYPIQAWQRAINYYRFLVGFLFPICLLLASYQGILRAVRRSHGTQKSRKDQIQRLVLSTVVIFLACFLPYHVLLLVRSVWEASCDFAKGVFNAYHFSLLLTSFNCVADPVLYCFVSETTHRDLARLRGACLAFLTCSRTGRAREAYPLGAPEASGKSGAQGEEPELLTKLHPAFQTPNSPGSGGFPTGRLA

With `COc1ccc(CNc2nc(N)nc(-c3ccccc3CO)n2)cc1`, the log(activity) in test [1] came out at 0.49; in test [2] it was 0.78. Besides, the Activity index in test [3] stood at 4.61.

For the compound `Nc1nc(NCCc2ccc(Oc3ccccc3)cc2)nc(-c2cc(Cl)ccc2CO)n1`, the log(activity) in test [1] is -0.04; in test [2], 1.39. Further, in test [3], the Activity index came to 5.87.

Regarding `COc1ccc(-c2nc(N)nc(NCc3ccccc3)n2)c(CO)c1`, the log(activity) in test [1] is 0.14; in test [2], 0.46. For the same compound, in test [3], the Activity index was 4.97.

Consider `Nc1nc(NCCCCc2ccc(Oc3ccccc3)cc2)nc(-c2ccccc2CO)n1`, for which the log(activity) came to 0.09 in test [1] and 1.03 in test [2]. In test [3], the Activity index worked out at 5.94.

For `COc1ccc(CO)c(-c2nc(N)nc(NCc3ccccc3)n2)c1`, the log(activity) in test [1] was determined as 0.18; in test [2], 0.61. Also, the Activity index in test [3] was determined as 4.77.

As for `Nc1nc(NCc2cccc(Cl)c2)nc(-c2ccccc2CO)n1`, the log(activity) was found to be 0.46 in test [1] and 0.48 in test [2]. Further, the Activity index in test [3] came out at 5.9.

For the compound `Nc1nc(NCc2ccc(Oc3ccccc3)cc2)nc(-c2cc(Cl)ccc2CO)n1`, the values for the log(activity) in test [1] and in test [2] were 0.03 and 1.05, respectively. The Activity index in test [3] is 5.78.

Turning to `Nc1nc(NCCc2ccc(Oc3ccccc3)cc2)nc(-c2c(F)cccc2CO)n1`, the log(activity) in test [1] is -0.06; in test [2], 1.14. Moreover, the Activity index in test [3] was 6.14.

For the compound `Nc1nc(NCc2ccc(F)cc2)nc(-c2ccccc2CO)n1`, the log(activity) in test [1] turned out to be 0.36; in test [2], 1.09. The Activity index in test [3] stood at 5.42.

`Nc1nc(NCc2ccccc2)nc(-c2cccc(F)c2CO)n1`: the log(activity) in test [1] amounted to 0.27; in test [2], 0.59. For the same compound, the Activity index in test [3] was 4.86.

Turning to `Nc1nc(NCCc2ccccc2)nc(-c2ccccc2CO)n1`, the figures for the log(activity) in test [1] and in test [2] were 0.24 and 0.88, respectively. Moreover, in test [3], the Activity index was determined as 5.62.

For `Nc1nc(NCc2ccc(F)cc2)nc(-c2c(F)cccc2CO)n1`, the log(activity) in test [1] came to 0.09; in test [2] it was 1.01. The Activity index in test [3] came to 5.55.

For the compound `Nc1nc(NCCc2ccc(Oc3ccccc3)cc2)nc(-c2ccccc2CO)n1`, the log(activity) in test [1] is 0.03; in test [2], 0.83. The Activity index in test [3] turned out to be 5.9.

For the compound `Nc1nc(NCc2cccc(C(F)(F)F)c2)nc(-c2ccccc2CO)n1`, the values for the log(activity) in test [1] and in test [2] were 0.32 and 0.64, respectively. In addition, the Activity index in test [3] was determined as 6.07.

Take `Nc1nc(NCc2ccccc2C(F)(F)F)nc(-c2ccccc2CO)n1`: the log(activity) in test [1] was 0.31; in test [2] it was 0.6. Moreover, the Activity index in test [3] amounted to 5.96.

Regarding `COc1cccc(CNc2nc(N)nc(-c3ccccc3CO)n2)c1`, the log(activity) was 0.23 in test [1] and 0.89 in test [2]. In test [3], the Activity index was 5.22.

Consider `Nc1nc(NCc2ccccc2F)nc(-c2ccccc2CO)n1`, for which the log(activity) in test [1] came to 0.31; in test [2] it was 0.98. Also, the Activity index in test [3] was found to be 5.56.

Take `Nc1nc(NCCCc2ccccc2)nc(-c2ccccc2CO)n1`: the log(activity) in test [1] was 0.08; in test [2], 0.81. Further, the Activity index in test [3] was 6.11.

As to `Nc1nc(NCCCc2ccc(Oc3ccccc3)cc2)nc(-c2ccccc2CO)n1`, the log(activity) is -0.01 in test [1] and 1.19 in test [2]. Also, the Activity index in test [3] worked out at 5.84.

As to `Nc1nc(NCc2cccc(F)c2)nc(-c2ccccc2CO)n1`, the log(activity) in test [1] worked out at 0.33; in test [2], 0.7. Further, in test [3], the Activity index came out at 5.55.

In the case of `Nc1nc(NCc2ccccc2)nc(-c2c(Cl)cccc2CO)n1`, the results for the log(activity) in test [1] and in test [2] were -0.12 and 1.25, respectively. Besides, the Activity index in test [3] stood at 5.56.

In the case of `Cc1ccc(CNc2nc(N)nc(-c3ccccc3CO)n2)cc1`, the log(activity) in test [1] is 0.32; in test [2], 0.9. Also, the Activity index in test [3] was found to be 5.6.

For the compound `CCNc1nc(NCc2ccccc2)nc(-c2ccccc2CO)n1`, the log(activity) was 0.25 in test [1] and 0.47 in test [2]. Besides, in test [3], the Activity index is 5.34.

For the compound `CNc1nc(NCc2ccccc2)nc(-c2ccccc2CO)n1`, the log(activity) in test [1] was 0.37; in test [2], 0.48. The Activity index in test [3] is 5.36.

For the compound `Nc1nc(NCc2ccccc2)nc(-c2ccc(Cl)cc2CO)n1`, the values for the log(activity) in test [1] and in test [2] were 0.11 and 1.01, respectively. Moreover, the Activity index in test [3] amounted to 5.87.

Turning to `CC(C)Oc1ccc(-c2nc(N)nc(NCc3ccccc3)n2)c(CO)c1`, the figures for the log(activity) in test [1] and in test [2] were 0.27 and 0.56, respectively. Moreover, the Activity index in test [3] was determined as 5.74.

As to `NCc1ccccc1-c1nc(N)nc(NCc2ccccc2)n1`, the log(activity) in test [1] turned out to be 0.3; in test [2] it was 0.86. In test [3], the Activity index came out at 5.01.

Take `Nc1nc(Nc2ccccc2)nc(-c2ccccc2CO)n1`: the log(activity) in test [1] worked out at 0.4; in test [2], 0.72. Moreover, the Activity index in test [3] is 5.04.

Regarding `Cc1ccccc1CNc1nc(N)nc(-c2ccccc2CO)n1`, the log(activity) in test [1] was determined as 0.33; in test [2], 0.54. Also, the Activity index in test [3] was found to be 5.57.

For `Nc1nc(NCc2ccccc2Cl)nc(-c2ccccc2CO)n1`, the log(activity) was found to be 0.23 in test [1] and 0.64 in test [2]. The Activity index in test [3] came to 5.94.

`Cc1cccc(CNc2nc(N)nc(-c3ccccc3CO)n2)c1`: the log(activity) is 0.25 in test [1] and 0.92 in test [2]. In test [3], the Activity index is 5.57.

Consider `COc1cccc(-c2nc(N)nc(NCc3ccccc3)n2)c1CO`, for which the log(activity) in test [1] came to 0.3; in test [2], 0.4. In addition, the Activity index in test [3] is 4.86.

As to `Nc1nc(NCc2ccc(Oc3ccccc3)cc2)nc(-c2ccccc2CO)n1`, the results for the log(activity) in test [1] and in test [2] were 0 and 0.95, respectively. In addition, the Activity index in test [3] was determined as 6.14.

Regarding `CCOc1ccc(-c2nc(N)nc(NCc3ccccc3)n2)c(CO)c1`, the log(activity) in test [1] was 0.1; in test [2] it was 0.87. For the same compound, the Activity index in test [3] turned out to be 5.34.

Turning to `Nc1nc(NCc2ccccc2)nc(-c2ccc(F)cc2CO)n1`, the log(activity) in test [1] came to 0.24; in test [2], 0.64. The Activity index in test [3] was 5.46.

As to `Nc1nc(NCc2ccccc2F)nc(-c2c(F)cccc2CO)n1`, the figures for the log(activity) in test [1] and in test [2] were 0.09 and 1.09, respectively. Also, in test [3], the Activity index is 5.4.

For the compound `Nc1nc(NCc2ccc(OC3CC3)cc2)nc(-c2ccccc2CO)n1`, the log(activity) in test [1] was found to be 0.04; in test [2], 0.67. The Activity index in test [3] was determined as 5.77.

Regarding `Nc1nc(NCCCCc2ccccc2)nc(-c2cc(Cl)ccc2CO)n1`, the log(activity) in test [1] turned out to be 0.06; in test [2], 1.09. Moreover, the Activity index in test [3] was 6.14.

With `Nc1nc(NCCCCc2ccccc2)nc(-c2c(F)cccc2CO)n1`, the log(activity) in test [1] amounted to 0.06; in test [2] it was 1.24. In addition, the Activity index in test [3] turned out to be 5.34.

Turning to `Cc1cccc(CNc2nc(N)nc(-c3c(F)cccc3CO)n2)c1`, the log(activity) in test [1] worked out at 0.14; in test [2], 0.84. For the same compound, the Activity index in test [3] worked out at 5.42.

As to `Nc1nc(NCCc2ccccc2)nc(-c2c(F)cccc2CO)n1`, the log(activity) was determined as 0.03 in test [1] and 1.06 in test [2]. Further, the Activity index in test [3] amounted to 6.13.

On to `Nc1nc(NCc2ccccc2)nc(-c2cc(Cl)ccc2CO)n1`, for which the results for the log(activity) in test [1] and in test [2] were 0.09 and 1.2, respectively. The Activity index in test [3] was 5.78.

On to `Nc1nc(NCc2ccccc2)nc(-c2cc(F)ccc2CO)n1`, for which the values for the log(activity) in test [1] and in test [2] were 0.2 and 0.91, respectively. In test [3], the Activity index was determined as 5.69.

With `Nc1nc(NCCCc2ccc(Oc3ccccc3)cc2)nc(-c2c(F)cccc2CO)n1`, the log(activity) in test [1] was 0.01; in test [2] it was 1.15. Besides, the Activity index in test [3] was found to be 6.1.

Take `Nc1nc(NCc2ccccc2)nc(-c2c(F)cccc2CO)n1`: the log(activity) in test [1] was 0.35; in test [2] it was 1.15. Besides, the Activity index in test [3] is 5.19.

For `Nc1nc(NCc2ccc(C(F)(F)F)cc2)nc(-c2ccccc2CO)n1`, the log(activity) in test [1] came out at 0.3; in test [2] it was 0.78. For the same compound, the Activity index in test [3] was found to be 6.1.

As for `Nc1nc(NCCCc2ccccc2)nc(-c2c(F)cccc2CO)n1`, the log(activity) was found to be 0.02 in test [1] and 1.19 in test [2]. The Activity index in test [3] was determined as 5.67.

For `CC(C)Oc1ccc(CNc2nc(N)nc(-c3ccccc3CO)n2)cc1`, the log(activity) worked out at 0.17 in test [1] and 0.53 in test [2]. In addition, the Activity index in test [3] worked out at 5.69.

On to `COc1ccccc1CNc1nc(N)nc(-c2c(F)cccc2CO)n1`, for which the log(activity) is -0.12 in test [1] and 1.12 in test [2]. Further, in test [3], the Activity index stood at 5.11.
